How the values were obtained:
[1] = system: Canis familiaris; experiment: Cardiotoxicity in vagotomized dog assessed as QRS interval at 1 to 10 mg/kg, iv up to 90 mins; assay type: toxicity, organism-based, Canis lupus familiaris; parameters: dose 1-10 mg/kg, route intravenous; conditions: in vivo, 1.5 h
Summary of the method: (§1)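 Anesthetized, vagotomized dogs received an intravenous infusion in sequential rising cumulative doses of 1, 3 and 10 mg/kg. MAP, HR, QRS, PR and QTc were monitored, with plasma exposure sampled at the indicated time points (n = 3).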

[2] = system: Rattus norvegicus; experiment: Neurotoxicity in rat assessed as motor coordination at 100 mg/kg, po after 3 hrs; assay type: toxicity, organism-based; parameters: dose 100 mg/kg, route oral; conditions: in vivo
Summary of the method: (§2)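 Rats were dosed orally at 100 mg/kg, motor coordination was tested on a rota-rod 3 h later, and plasma and brain exposure were then measured.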

[3] = target: T1, Voltage-dependent N-type calcium channel subunit alpha-1B (Homo sapiens, UniProt Q00975); experiment: Inhibition of human Cav2.2 expressed CBK cells assessed as inhibition of channel current at 3 uM at holding membrane potential -40 mV by conventional patch clamp electrophysiology assay
Summary of the method: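 Cav2.2 current block was measured at a depolarized (−40 mV) or hyperpolarized (−90 mV) potential. At −40 mV, n = 2, 3, 4 and 1 at 0.3, 1, 3 and 10 μM. At −90 mV, n = 4 and 6 at 3 and 10 μM. Values are mean ± SEM.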
Target sequence in this assay (Q00975 whole entry, looked up): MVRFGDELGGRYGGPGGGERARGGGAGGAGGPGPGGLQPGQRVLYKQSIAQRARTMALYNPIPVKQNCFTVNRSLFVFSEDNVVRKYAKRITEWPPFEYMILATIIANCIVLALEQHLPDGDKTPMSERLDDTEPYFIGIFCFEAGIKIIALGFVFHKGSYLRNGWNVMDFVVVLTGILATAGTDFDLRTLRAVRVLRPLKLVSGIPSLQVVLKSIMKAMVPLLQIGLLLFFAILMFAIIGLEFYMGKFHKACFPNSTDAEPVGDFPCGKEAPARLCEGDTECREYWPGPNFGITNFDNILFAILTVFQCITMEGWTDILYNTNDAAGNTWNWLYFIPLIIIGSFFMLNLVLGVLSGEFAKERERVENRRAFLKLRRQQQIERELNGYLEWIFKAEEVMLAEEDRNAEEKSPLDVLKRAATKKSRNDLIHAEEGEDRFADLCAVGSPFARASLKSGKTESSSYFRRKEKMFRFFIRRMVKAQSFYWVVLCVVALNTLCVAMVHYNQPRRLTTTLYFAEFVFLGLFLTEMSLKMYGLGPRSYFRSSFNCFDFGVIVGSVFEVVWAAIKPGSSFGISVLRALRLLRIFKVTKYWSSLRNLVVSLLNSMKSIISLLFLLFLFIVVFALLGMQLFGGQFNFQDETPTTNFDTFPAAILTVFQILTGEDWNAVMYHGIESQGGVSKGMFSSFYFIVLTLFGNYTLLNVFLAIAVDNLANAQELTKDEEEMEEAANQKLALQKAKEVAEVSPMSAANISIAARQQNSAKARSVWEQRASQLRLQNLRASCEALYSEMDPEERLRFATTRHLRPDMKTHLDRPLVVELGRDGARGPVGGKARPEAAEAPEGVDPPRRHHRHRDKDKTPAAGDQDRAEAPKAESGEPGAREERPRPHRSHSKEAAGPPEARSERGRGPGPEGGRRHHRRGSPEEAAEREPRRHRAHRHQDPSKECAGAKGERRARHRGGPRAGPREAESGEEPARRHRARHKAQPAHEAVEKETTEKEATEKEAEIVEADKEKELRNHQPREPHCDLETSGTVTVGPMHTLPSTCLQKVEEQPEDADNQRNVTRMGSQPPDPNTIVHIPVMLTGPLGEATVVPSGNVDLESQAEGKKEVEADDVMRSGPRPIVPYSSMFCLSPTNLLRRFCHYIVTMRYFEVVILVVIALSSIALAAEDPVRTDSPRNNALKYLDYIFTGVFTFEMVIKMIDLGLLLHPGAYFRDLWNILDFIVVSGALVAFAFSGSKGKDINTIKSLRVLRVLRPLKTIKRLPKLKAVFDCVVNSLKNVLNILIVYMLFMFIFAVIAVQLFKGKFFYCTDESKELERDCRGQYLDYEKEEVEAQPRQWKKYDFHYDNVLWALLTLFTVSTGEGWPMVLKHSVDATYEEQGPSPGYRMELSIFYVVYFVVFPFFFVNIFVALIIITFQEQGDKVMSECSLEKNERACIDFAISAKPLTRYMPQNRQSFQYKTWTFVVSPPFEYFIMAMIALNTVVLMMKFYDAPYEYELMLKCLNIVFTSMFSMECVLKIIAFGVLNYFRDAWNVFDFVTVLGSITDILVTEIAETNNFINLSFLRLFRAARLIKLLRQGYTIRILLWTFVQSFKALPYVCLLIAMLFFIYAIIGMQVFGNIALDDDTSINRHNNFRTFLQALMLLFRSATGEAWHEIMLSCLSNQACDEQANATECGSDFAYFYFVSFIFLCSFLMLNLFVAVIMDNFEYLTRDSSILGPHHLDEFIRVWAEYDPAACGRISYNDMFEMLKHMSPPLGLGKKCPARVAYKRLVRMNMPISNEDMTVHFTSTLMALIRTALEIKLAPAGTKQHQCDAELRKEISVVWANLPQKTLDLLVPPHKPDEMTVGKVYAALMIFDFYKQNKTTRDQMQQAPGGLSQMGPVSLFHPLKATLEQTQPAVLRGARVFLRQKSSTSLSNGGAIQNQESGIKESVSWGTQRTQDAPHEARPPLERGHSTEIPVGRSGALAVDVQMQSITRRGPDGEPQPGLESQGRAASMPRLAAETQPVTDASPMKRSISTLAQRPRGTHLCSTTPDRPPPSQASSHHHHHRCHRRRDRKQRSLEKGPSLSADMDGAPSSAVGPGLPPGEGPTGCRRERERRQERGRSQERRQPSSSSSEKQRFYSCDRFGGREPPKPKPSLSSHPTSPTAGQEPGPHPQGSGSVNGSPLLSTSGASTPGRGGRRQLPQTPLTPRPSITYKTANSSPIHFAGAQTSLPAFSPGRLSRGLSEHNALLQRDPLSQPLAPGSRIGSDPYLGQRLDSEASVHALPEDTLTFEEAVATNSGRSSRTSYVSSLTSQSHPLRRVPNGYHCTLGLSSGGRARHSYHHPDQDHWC

[4] = Plasma clearance in rat at 3 mg/kg, po and 1 mg/kg, iv; assay type: ADME, organism-based
Summary of the method: (§3)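 Rat pharmacokinetics from iv and po arms: 0.6 mg/kg iv with 1.8 mg/kg po, or 1 mg/kg iv with 3 mg/kg po. AUC was normalized to po dose (μM·h·kg/mg). Clearance (mL/min/kg) and half-life come from the iv arm, and F% is oral bioavailability.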

[5] = target: Cytochrome P450 3A4 (Homo sapiens, UniProt P08684); experiment: Inhibition of CYP3A4; assay type: ADME
[6] = Fraction unbound in human plasma; assay type: ADME, cell-free
[7] = Oral bioavailability in rat at 3 mg/kg; assay type: ADME, organism-based; conditions: in vivo; summary of the method: as §3
[8] = Half life in rat at 3 mg/kg, po and 1 mg/kg, iv; assay type: ADME, organism-based; conditions: in vivo; summary of the method: as §3
[9] = system: Canis familiaris; experiment: Cardiotoxicity in vagotomized dog assessed as PR interval at 1 to 10 mg/kg, iv up to 90 mins; assay type: toxicity, organism-based, Canis lupus familiaris; parameters: dose 1-10 mg/kg, route intravenous; conditions: in vivo, 1.5 h; summary of the method: as §1
[10] = Metabolic stability in rat liver microsomes assessed as compound remaining at 1 uM after 1 hr; assay type: ADME, Microsome; conditions: read-out: Stability
Summary of the method: (§4)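 Compound at 1 μM was incubated with human or rat liver microsomes (1 mg/mL) for 1 h, and the percentage of parent remaining was determined.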

[11] = system: Blood; experiment: Drug metabolism in Sprague-Dawley rat assessed as 3-trifluoromethylbenzenesulfonamide level in blood at 10 mg/kg, po after 8 hrs; assay type: ADME, organism-based; parameters: dose 10 mg/kg, route oral; conditions: in vivo
Summary of the method: (§5)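 Male Sprague-Dawley rats were given a 10 mg/kg oral dose. Parent and metabolite concentrations were measured in whole blood and brain over time, including 8 h postdose.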

[12] = system: Mus musculus; experiment: Antinociceptive activity in Cav2.2 expressing wild type mouse SNL neuropathic pain model assessed as reversal of mechanical allodynia at 30 mg/kg, po after 2 hrs; assay type: functional
Summary of the method: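 Cav2.2+/+ and Cav2.2−/− mice underwent spinal nerve ligation, then got a single 30 mg/kg oral dose. Mechanical allodynia was scored 2 h postdose.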

[13] = system: Liver microsomes; experiment: Drug metabolism in human liver microsomes assessed as assessed as 3-trifluoromethylbenzenesulfonamide level level; assay type: ADME, Microsome
[14] = system: Liver microsomes; experiment: Drug metabolism in rat liver microsomes assessed as assessed as 3-trifluoromethylbenzenesulfonamide level level; assay type: ADME, Microsome
[15] = system: Rattus norvegicus; experiment: Analgesic activity in po dosed rat SNL neuropathic pain model assessed as reversal of mechanical allodynia after 1 to 24 hrs; assay type: functional, organism-based
[16] = target: T2, hERG (Homo sapiens, UniProt Q12809); experiment: Displacement of [35S]-MK-0499 from human ERG at 10 uM; conditions: probe [35S]-MK-0499
Summary of the method: (§6)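 hERG binding was measured as displacement of 35S-labeled MK-0499 at single test concentrations.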

[17] = target: T1, Voltage-dependent N-type calcium channel subunit alpha-1B; experiment: Inhibition of Cav2.2 expressed HEK293 cells assessed as inhibition of calcium flux by FLIPR assay in presence of 30 mM of potassium; assay type: cell-based
Summary of the method: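 Calcium influx was read with a calcium-sensitive dye on FLIPR Tetra in CBK cells expressing α1B-1, α2-δ and β3a with Kir2.3. Cells were preincubated with compound in 30 mM K+, then channels were opened by 1:1 addition of 140 mM K+ solution. Compounds were screened at 1 μM, then titrated over 10 points (0.001–30 μM) in quadruplicate, mean ± SD. Values are averages of n ≥ 3.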
Target sequence in this assay (Q00975 whole entry): as the sequence (Q00975 whole entry, looked up) above

[18] = target: T2, hERG; experiment: Displacement of [35S]-MK-0499 from human ERG at 1 uM; conditions: probe [35S]-MK-0499; summary of the method: as §6
[19] = system: Rattus norvegicus; experiment: Analgesic activity in rat SNL neuropathic pain model assessed as reversal of mechanical allodynia at 30 mg/kg, po after 1 hr; assay type: functional
[20] = system: Mus musculus; experiment: Antinociceptive activity in Cav2.2 deficient mouse assessed as reversal of complete Freund's adjuvant-induced pain at 30 mg/kg, po after 2 hrs; assay type: functional
[21] = Metabolic stability in human liver microsomes assessed as compound remaining at 1 uM after 1 hr; assay type: ADME, Microsome; conditions: read-out: Stability; summary of the method: as §4
[22] = system: Rattus norvegicus; experiment: Analgesic activity in rat SNL neuropathic pain model assessed as reversal of mechanical allodynia at 10 mg/kg, po after 1 hr; assay type: functional
[23] = Plasma concentration in rat complete Freund's adjuvant-induced pain model at 10 mg/kg, po after 3 hrs; assay type: ADME, organism-based; parameters: dose 10 mg/kg, route oral
Summary of the method: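 Separate CFA-treated rats given single oral 10 mg/kg dose; plasma exposure measured 3 h after dosing.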

[24] = system: Brain; experiment: Drug metabolism in Sprague-Dawley rat assessed as 3-trifluoromethylbenzenesulfonamide level in brain at 10 mg/kg, po after 8 hrs; assay type: ADME, organism-based; parameters: dose 10 mg/kg, route oral; conditions: in vivo; summary of the method: as §5
[25] = system: Rattus norvegicus; experiment: Antinociceptive activity in rat assessed as reversal of complete Freund's adjuvant-induced pain at 30 mg/kg, po after 3 hrs; assay type: functional
Summary of the method: (§7)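 In the rat CFA inflammatory pain model, compound was given orally at 30 mg/kg and allodynia was read at 1 and 3 h postdose. Average % reversal = (postdose − predose)/(preinjury − predose) for each rat, n = 6. Plasma exposure at 3 h was measured in satellite rats (n = 2).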

[26] = system: Canis familiaris; experiment: Cardiotoxicity in vagotomized dog assessed as mean arterial pressure at 1 to 10 mg/kg, iv up to 90 mins; assay type: toxicity, organism-based, Canis lupus familiaris, Artery; parameters: dose 1-10 mg/kg, route intravenous; conditions: in vivo, 1.5 h; summary of the method: as §1
[27] = Plasma concentration in rat SNL neuropathic pain model at 10 mg/kg, po after 3 hrs; assay type: ADME, organism-based; parameters: dose 10 mg/kg, route oral
Summary of the method: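 Rats with spinal nerve ligation; separate SNL-treated rats given single oral 10 mg/kg dose; plasma exposure measured 3 h postdose.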

[28] = Fraction unbound in rat plasma; assay type: ADME, cell-free
[29] = system: Rattus norvegicus; experiment: Dose normalized AUC in rat at 3 mg/kg, po and 1 mg/kg, iv; assay type: ADME, organism-based; conditions: in vivo; summary of the method: as §3
[30] = Drug level rat brain at 100 mg/kg, po after 3 hrs; assay type: ADME, organism-based; parameters: dose 100 mg/kg, route oral; conditions: read-out: Drug uptake; summary of the method: as §2
[31] = system: Rattus norvegicus; experiment: Antinociceptive activity in rat assessed as reversal of complete Freund's adjuvant-induced pain at 30 mg/kg, po after 1 hr; assay type: functional; summary of the method: as §7
[32] = Plasma concentration in vagotomized dog at 1 mg/kg, iv after 30 mins; assay type: ADME, organism-based, Canis lupus familiaris; parameters: dose 1 mg/kg, route intravenous
Summary of the method: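 Anesthetized, vagotomized dogs; intravenous infusion in sequential rising doses of 1, 3 and 10 mg/kg (cumulative); plasma exposure sampled at indicated time points, n = 3.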

[33] = system: Canis familiaris; experiment: Cardiotoxicity in vagotomized dog assessed as heart rate at 1 to 10 mg/kg, iv up to 90 mins; assay type: toxicity, organism-based, Canis lupus familiaris; parameters: dose 1-10 mg/kg, route intravenous; conditions: in vivo, 1.5 h; summary of the method: as §1
[34] = system: Canis familiaris; experiment: Cardiotoxicity in vagotomized dog assessed as QTc interval at 1 to 10 mg/kg, iv up to 90 mins; assay type: toxicity, organism-based, Canis lupus familiaris; parameters: dose 1-10 mg/kg, route intravenous; conditions: in vivo, 1.5 h; summary of the method: as §1

T2 sequence (Q12809 whole entry): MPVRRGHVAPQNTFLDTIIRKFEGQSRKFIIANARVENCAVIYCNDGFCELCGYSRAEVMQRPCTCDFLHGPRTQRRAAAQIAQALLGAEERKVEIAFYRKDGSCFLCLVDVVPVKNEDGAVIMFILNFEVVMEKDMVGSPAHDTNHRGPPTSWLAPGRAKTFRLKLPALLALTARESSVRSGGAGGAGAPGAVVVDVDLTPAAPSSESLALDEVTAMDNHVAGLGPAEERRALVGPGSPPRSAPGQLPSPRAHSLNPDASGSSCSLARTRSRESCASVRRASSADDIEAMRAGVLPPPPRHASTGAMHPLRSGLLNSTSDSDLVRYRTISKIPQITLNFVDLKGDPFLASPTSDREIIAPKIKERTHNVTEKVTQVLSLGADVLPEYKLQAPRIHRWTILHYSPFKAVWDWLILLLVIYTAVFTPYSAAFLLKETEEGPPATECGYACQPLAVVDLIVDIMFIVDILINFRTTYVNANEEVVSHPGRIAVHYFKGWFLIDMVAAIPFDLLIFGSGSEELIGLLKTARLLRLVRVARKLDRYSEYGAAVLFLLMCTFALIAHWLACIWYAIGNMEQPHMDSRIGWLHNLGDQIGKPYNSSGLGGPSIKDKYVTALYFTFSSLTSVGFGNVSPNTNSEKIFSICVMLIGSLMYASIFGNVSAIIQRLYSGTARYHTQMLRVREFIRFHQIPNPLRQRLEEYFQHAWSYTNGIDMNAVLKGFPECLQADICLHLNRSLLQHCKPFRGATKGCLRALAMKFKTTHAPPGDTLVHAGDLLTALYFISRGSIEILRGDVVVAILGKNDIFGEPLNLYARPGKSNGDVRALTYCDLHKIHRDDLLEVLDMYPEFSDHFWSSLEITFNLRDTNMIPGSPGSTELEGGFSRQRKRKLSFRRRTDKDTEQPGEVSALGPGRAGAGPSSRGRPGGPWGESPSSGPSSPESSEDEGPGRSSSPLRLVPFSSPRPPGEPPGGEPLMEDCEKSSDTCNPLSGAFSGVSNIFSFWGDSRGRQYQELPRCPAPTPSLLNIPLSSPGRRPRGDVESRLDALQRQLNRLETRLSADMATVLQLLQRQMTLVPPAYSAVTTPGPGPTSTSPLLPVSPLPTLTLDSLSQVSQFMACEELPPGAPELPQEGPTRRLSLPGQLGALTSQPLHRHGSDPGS
Cytochrome P450 3A4, sequence (P08684 whole entry): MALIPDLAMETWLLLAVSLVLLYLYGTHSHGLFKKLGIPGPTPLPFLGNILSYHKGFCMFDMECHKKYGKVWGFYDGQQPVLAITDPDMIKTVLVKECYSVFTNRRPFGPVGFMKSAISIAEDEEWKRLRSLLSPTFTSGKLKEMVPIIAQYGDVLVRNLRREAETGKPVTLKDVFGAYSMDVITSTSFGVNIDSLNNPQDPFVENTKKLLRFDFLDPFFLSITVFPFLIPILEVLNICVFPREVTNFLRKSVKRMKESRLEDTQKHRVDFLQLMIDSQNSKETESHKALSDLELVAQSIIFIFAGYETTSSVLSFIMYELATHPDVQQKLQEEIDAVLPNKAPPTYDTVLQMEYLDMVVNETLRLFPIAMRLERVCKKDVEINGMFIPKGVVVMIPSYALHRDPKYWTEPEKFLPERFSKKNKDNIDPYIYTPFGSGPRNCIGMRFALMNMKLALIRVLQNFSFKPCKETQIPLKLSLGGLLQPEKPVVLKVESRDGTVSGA

Compound: CS(=O)(=O)c1ccc(F)cc1C(=O)N1CCC(N(C2CC2)S(=O)(=O)c2cccc(C(F)(F)F)c2)CC1
- Activity [1]: Non-toxic
- Activity [2]: Non-toxic
- inhibition [3]: 84%
- clearance [4]: 35 mL/min/kg
- IC50 [5]: 5.1 µM
- fraction unbound [6]: 0.014
- bioavailability [7]: 99%
- half-life [8]: 78 min
- Activity [9]: Non-toxic
- remaining at 1 h, 1 µM [10]: 40%
- Drug metabolism [11]: 6.1 µM
- Activity [12]: 38%
- Drug metabolism [13]: Active
- Drug metabolism [14]: Active
- Activity [15]: Dose-dependent effect
- inhibition at 10 µM [16]: 32%
- IC50 [17]: 560 nM
- inhibition at 1 µM [18]: 1.6%
- Activity [19]: 65%
- Activity [20]: 4%
- remaining at 1 h, 1 µM [21]: 30%
- Activity [22]: 45%
- concentration at 3 h [23]: 1660 nM
- Drug metabolism [24]: Active
- Activity [25]: 57%
- Activity [26]: Non-toxic
- concentration at 3 h [27]: 1260 nM
- fraction unbound [28]: 0.02
- AUC/dose [29]: 0.86 µM·kg·h/mg
- concentration at 3 h [30]: 11.9 µM
- Activity [31]: 66%
- concentration at 0.5 h [32]: 1960 nM
- Activity [33]: Non-toxic
- Activity [34]: Non-toxic

Source: ChEMBL document CHEMBL2176883, “Aminopiperidine sulfonamide Cav2.2 channel inhibitors for the treatment of chronic pain” (J Med Chem, 2012)
